In brackets after ≈: the same amount, converted by molar mass. Activity calls are given as the source filed them. No cut-off for these calls is given here.
How the values were obtained:
[1] = Cytotoxicity against human MT4 cells; type: cell-based
[2] = test system: Vesicular stomatitis virus; assay: Antiviral activity against Vesicular stomatitis virus ATCC VR 1540 infected in African green monkey Vero 76 cells assessed as reduction of virus-plaque formation after 2 days by crystal violet staining; type: functional, organism-based; conditions: ATCC VR 1540, Vero, 48 h
[3] = test system: Human immunodeficiency virus 1; assay: Antiviral activity against HIV1 3B infected in human MT4 cells assessed as protection against virus-induced cytopathogenicity by MTT assay; type: functional, organism-based; conditions: Human immunodeficiency virus 1, 3B
[4] = Cytotoxicity against bovine MDBK cells assessed as cell viability after 48 to 96 hrs by MTT assay; type: cell-based, Bos taurus; conditions: cattle
[5] = Antiviral activity against Bovine viral diarrhea virus 1-NADL ATCC VR-534 infected in MDBK cells assessed as protection against virus-induced cytopathogenicity after 3 to 4 days by MTT assay; type: functional, cell-based; conditions: Bovine viral diarrhea virus isolates and strains, ATCC VR-534, MDBK
Method in brief: (§1)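 Cells seeded in 96-well plates (BHK 5x10^4, MDBK 3x10^4 cells/well), grown overnight to confluence, infected at m.o.i. 0.01 (BHK for Reo-1, MDBK for BVDV); serial compound dilutions in maintenance medium with 0.5% inactivated FBS added after 1 h; viability by MTT after 3–4 days at 37°C; EC50 for 50% protection by linear regression.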

[6] = Cytotoxicity against BHK cells assessed as cell viability after 48 to 96 hrs by MTT assay; type: cell-based, Mesocricetus auratus; conditions: hamster
Yellow fever virus = assay: Antiviral activity against Yellow fever virus 17D infected in BHK cells assessed as protection against virus-induced cytopathogenicity after 3 to 4 days by MTT assay; type: functional, cell-based
[7] = test system: Mammalian orthoreovirus 1; assay: Antiviral activity against Reovirus type-1 ATCC VR-214 infected in BHK cells assessed as protection against virus-induced cytopathogenicity after 3 to 4 days by MTT assay; type: functional, cell-based; conditions: Mammalian orthoreovirus 1, ATCC VR-214, BHK; method in brief: as §1
[8] = Cytotoxicity against African green monkey Vero 76 cells assessed as cell viability after 48 to 96 hrs by crystal violet staining; type: cell-based; conditions: chlorocebus sabaeus
Coxsackievirus B5 = assay: Antiviral activity against Human coxsackievirus B5 ATCC VR-29 infected in African green monkey Vero 76 cells assessed as reduction of virus-plaque formation after 3 days by crystal violet staining; type: functional, organism-based; conditions: Enterovirus B, ATCC VR-29, Vero, 72 h
Method in brief: (§2)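 Plaque reduction: Vero-76 at 2x10^5 cells/well grown to confluent monolayers, infected 2 h at 50–100 PFU/well; after removing unadsorbed virus, overlay of D-MEM, 1% inactivated FBS, 0.75% methylcellulose with or without serial compound dilutions; 3 days at 37°C, fixed and stained with crystal violet in 50% ethanol, plaques counted; EC50 by linear regression.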

Poliovirus 1 = assay: Antiviral activity against Poliovirus type 1 ATCC VR-1562 infected in African green monkey Vero 76 cells assessed as reduction of virus-plaque formation after 2 days by crystal violet staining; type: functional, organism-based; conditions: Enterovirus C, ATCC VR-1562, Vero, 48 h
Vaccinia virus = assay: Antiviral activity against Human Vaccinia virus ATCC VR-1549 infected in African green monkey Vero 76 cells assessed as reduction of virus-plaque formation after 3 days by crystal violet staining; type: functional, organism-based; conditions: Orthopoxvirus vaccinia, ATCC VR-1549, Vero, 72 h
Human alphaherpesvirus 1 = assay: Antiviral activity against Human herpesvirus 1 KOS ATCC VR-1493 infected in African green monkey Vero 76 cells assessed as reduction of virus-plaque formation after 3 days by crystal violet staining; type: functional, organism-based; conditions: Human alphaherpesvirus 1, KOS ATCC VR1493, Vero, 72 h; method in brief: as §2
Staphylococcus aureus [9] = assay: Antimicrobial activity against Staphylococcus aureus NCTC 4163 at 400 ug after 18 hrs by disc-diffusion method; type: functional; conditions: NCTC 4163, 18 h, read-out: IZ
Method in brief: (§3)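 Disc diffusion on Mueller-Hinton II agar per CLSI; 9 mm paper discs loaded with 400 µg compound from DMSO solution, dried, placed on agar; growth inhibition zone diameter read after 18 h at 35°C.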

Staphylococcus aureus [10] = assay: Antimicrobial activity against Staphylococcus aureus ATCC 25923 at 400 ug after 18 hrs by disc-diffusion method; type: functional; conditions: ATCC 25923, 18 h, read-out: IZ; method in brief: as §3
Staphylococcus aureus [11] = assay: Antimicrobial activity against Staphylococcus aureus ATCC 6538 at 400 ug after 18 hrs by disc-diffusion method; type: functional; conditions: ATCC 6538, 18 h, read-out: IZ; method in brief: as §3
Staphylococcus aureus [12] = assay: Antimicrobial activity against Staphylococcus aureus ATCC 29213 at 400 ug after 18 hrs by disc-diffusion method; type: functional; conditions: ATCC 29213, 18 h, read-out: IZ; method in brief: as §3
[13] = test system: Staphylococcus epidermidis; assay: Antimicrobial activity against Staphylococcus epidermidis ATCC 12228 at 400 ug after 18 hrs by disc-diffusion method; type: functional; conditions: ATCC 12228, 18 h, read-out: IZ; method in brief: as §3
[14] = test system: Staphylococcus epidermidis; assay: Antimicrobial activity against Staphylococcus epidermidis ATCC 35984 at 400 ug after 18 hrs by disc-diffusion method; type: functional; conditions: ATCC 35984, 18 h, read-out: IZ; method in brief: as §3
Bacillus subtilis = assay: Antimicrobial activity against Bacillus subtilis ATCC 6633 at 400 ug after 18 hrs by disc-diffusion method; type: functional; conditions: ATCC 6633, 18 h, read-out: IZ; method in brief: as §3
Bacillus cereus = assay: Antimicrobial activity against Bacillus cereus ATCC 11778 at 400 ug after 18 hrs by disc-diffusion method; type: functional; conditions: ATCC 11778, 18 h, read-out: IZ; method in brief: as §3
Enterococcus hirae = assay: Antimicrobial activity against Enterococcus hirae ATCC 10541 at 400 ug after 18 hrs by disc-diffusion method; type: functional; method in brief: as §3
Enterococcus faecalis = assay: Antimicrobial activity against Enterococcus faecalis ATCC 29212 at 400 ug after 18 hrs by disc-diffusion method; type: functional; conditions: ATCC 29212, 18 h, read-out: IZ; method in brief: as §3
Micrococcus luteus [15] = assay: Antimicrobial activity against Micrococcus luteus ATCC 10240 at 400 ug after 18 hrs by disc-diffusion method; type: functional; conditions: ATCC 10240, 18 h, read-out: IZ; method in brief: as §3
Micrococcus luteus [16] = assay: Antimicrobial activity against Micrococcus luteus ATCC 9341 at 400 ug after 18 hrs by disc-diffusion method; type: functional; conditions: ATCC 9341, 18 h, read-out: IZ; method in brief: as §3
Proteus vulgaris = assay: Antimicrobial activity against Proteus vulgaris NCTC 4635 at 400 ug after 18 hrs by disc-diffusion method; type: functional; method in brief: as §3
Staphylococcus aureus [17] = assay: Antimicrobial activity against Staphylococcus aureus NCTC 4163 after 18 hrs by twofold serial microdilution method; type: functional; conditions: NCTC 4163, 18 h
Staphylococcus aureus [18] = assay: Antimicrobial activity against Staphylococcus aureus ATCC 25923 after 18 hrs by twofold serial microdilution method; type: functional; conditions: ATCC 25923, 18 h
Staphylococcus aureus [19] = assay: Antimicrobial activity against Staphylococcus aureus ATCC 6538 after 18 hrs by twofold serial microdilution method; type: functional; conditions: ATCC 6538, 18 h
Staphylococcus aureus [20] = assay: Antimicrobial activity against Staphylococcus aureus ATCC 29213 after 18 hrs by twofold serial microdilution method; type: functional; conditions: ATCC 29213, 18 h
[21] = test system: Staphylococcus epidermidis; assay: Antimicrobial activity against Staphylococcus epidermidis ATCC 12228 after 18 hrs by twofold serial microdilution method; type: functional; conditions: ATCC 12228, 18 h
[22] = test system: Staphylococcus epidermidis; assay: Antimicrobial activity against Staphylococcus epidermidis ATCC 35984 after 18 hrs by twofold serial microdilution method; type: functional; conditions: ATCC 35984, 18 h
[23] = test system: Mycobacterium tuberculosis; assay: Antimycobacterial activity against Mycobacterium tuberculosis H37Rv ATCC 25618; type: functional
Method in brief: (§4)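 Classical test-tube successive-dilution method in Youmans' modification of Proskauer and Beck liquid medium with 10% bovine serum. Inoculum came from 14-day cultures. DMSO stock was 10 mg/mL, diluted geometrically in medium. Tubes were incubated at 37 °C. Concentrations tested were 3.1, 6.2, 12.5, 25, 50 and 100 µg/ml. MIC is the minimum concentration inhibiting growth relative to compound-free tubes.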

[24] = test system: Mycobacterium tuberculosis; assay: Antimycobacterial activity against drug-sensitive Mycobacterium tuberculosis Spec. 192; type: functional; method in brief: as §4

| SMILES | CC50 [1] [µM] | EC50 [2] [µM] | EC50 [3] [µM] | CC50 [4] [µM] | EC50 [5] [µM] | CC50 [6] [µM] | EC50 (Yellow fever virus) [µM] | EC50 [7] [µM] | CC50 [8] [µM] | EC50 (Coxsackievirus B5) [µM] | EC50 (Poliovirus 1) [µM] | EC50 (Vaccinia virus) [µM] | EC50 (Human alphaherpesvirus 1) [µM] | zone of inhibition at 400 µg/disc (Staphylococcus aureus [9]) [mm] | zone of inhibition at 400 µg/disc (Staphylococcus aureus [10]) [mm] | zone of inhibition at 400 µg/disc (Staphylococcus aureus [11]) [mm] | zone of inhibition at 400 µg/disc (Staphylococcus aureus [12]) [mm] | zone of inhibition at 400 µg/disc [13] [mm] | zone of inhibition at 400 µg/disc [14] [mm] | zone of inhibition at 400 µg/disc (Bacillus subtilis) [mm] | also measured |
| --- | --- | --- | --- | --- | --- | --- | --- | --- | --- | --- | --- | --- | --- | --- | --- | --- | --- | --- | --- | --- | --- |
| Fc1ccccc1NC(=S)Nc1cccc(C(F)(F)F)c1 | 47 | > 64 | > 47 | > 100 | > 100 | 54 | > 54 | > 54 | 64 | > 64 | > 64 | > 64 | > 64 | 18 | 19 | 21 | 19 | 20 | 20 | 20 | zone of inhibition at 400 µg/disc (Bacillus cereus): 18 mm; inhibition zone (IZ) (Enterococcus hirae): inactive; zone of inhibition at 400 µg/disc (Enterococcus faecalis): 13 mm; zone of inhibition at 400 µg/disc (Micrococcus luteus [15]): 23 mm; zone of inhibition at 400 µg/disc (Micrococcus luteus [16]): 21 mm; zone of inhibition at 400 µg/disc (Proteus vulgaris; NCTC 4635, 18 h, read-out: IZ): 11 mm; MIC (Staphylococcus aureus [17]): 16 mg/L (≈ 50.9 µM); MIC (Staphylococcus aureus [18]): 16 mg/L (≈ 50.9 µM); MIC (Staphylococcus aureus [19]): 16 mg/L (≈ 50.9 µM); MIC (Staphylococcus aureus [20]): 16 mg/L (≈ 50.9 µM); MIC [21]: 16 mg/L (≈ 50.9 µM); MIC [22]: 32 mg/L (≈ 102 µM); MIC [23]: 100 mg/L (≈ 318 µM); MIC [24]: 100 mg/L (≈ 318 µM) |
| CSCCCNC(=S)Nc1cccc(C(F)(F)F)c1 | 43 | > 100 | > 43 | > 100 | > 100 | > 100 | > 100 | > 100 | > 100 | > 100 | > 100 | > 100 | > 100 | 19 | 18 | 18 | 18 | 20 | 16 | 18 | zone of inhibition at 400 µg/disc (Bacillus cereus): 19 mm; inhibition zone (IZ) (Enterococcus hirae): inactive; zone of inhibition at 400 µg/disc (Enterococcus faecalis): 13 mm; zone of inhibition at 400 µg/disc (Micrococcus luteus [15]): 16 mm; zone of inhibition at 400 µg/disc (Micrococcus luteus [16]): 20 mm; inhibition zone (IZ) (Proteus vulgaris): inactive; MIC (Staphylococcus aureus [17]): 32 mg/L (≈ 104 µM); MIC (Staphylococcus aureus [18]): 32 mg/L (≈ 104 µM); MIC (Staphylococcus aureus [19]): 32 mg/L (≈ 104 µM); MIC (Staphylococcus aureus [20]): 32 mg/L (≈ 104 µM); MIC [21]: 32 mg/L (≈ 104 µM); MIC [22]: 64 mg/L (≈ 208 µM); MIC [23]: 50 mg/L (≈ 162 µM); MIC [24]: 100 mg/L (≈ 324 µM) |
| COC(=O)c1ccccc1NC(=S)Nc1cccc(C(F)(F)F)c1 | > 100 | > 100 | > 100 | > 100 | > 100 | > 100 | > 100 | > 100 | > 100 | > 100 | > 100 | > 100 | > 100 | 25 | 24 | 25 | 23 | 26 | 24 | 20 | zone of inhibition at 400 µg/disc (Bacillus cereus): 19 mm; zone of inhibition at 400 µg/disc (Enterococcus hirae; ATCC 10541, 18 h, read-out: IZ): 11 mm; zone of inhibition at 400 µg/disc (Enterococcus faecalis): 14 mm; zone of inhibition at 400 µg/disc (Micrococcus luteus [15]): 24 mm; zone of inhibition at 400 µg/disc (Micrococcus luteus [16]): 25 mm; inhibition zone (IZ) (Proteus vulgaris): inactive; MIC (Staphylococcus aureus [17]): 32 mg/L (≈ 90.3 µM); MIC (Staphylococcus aureus [18]): 32 mg/L (≈ 90.3 µM); MIC (Staphylococcus aureus [19]): 32 mg/L (≈ 90.3 µM); MIC (Staphylococcus aureus [20]): 32 mg/L (≈ 90.3 µM); MIC [21]: 64 mg/L (≈ 181 µM); MIC [22]: 64 mg/L (≈ 181 µM); MIC [23]: > 100 mg/L; MIC [24]: > 100 mg/L |
